Data published in ChEMBL document CHEMBL3808369, “Identification of Cyproheptadine as an Inhibitor of SET Domain Containing Lysine Methyltransferase 7/9 (Set7/9) That Regulates Estrogen-Dependent Transcription” (J Med Chem, 2016).
Activity calls are given as the source filed them. The calls are words filed in the database; no cut-off is given here.

Columns and labels:
[1] = target: T1, Histone-lysine N-methyltransferase EHMT2 (Homo sapiens) (UniProt Q96KQ7); assay: Inhibition of G9a (unknown origin) by AlphaELISA
T1 sequence (whole entry): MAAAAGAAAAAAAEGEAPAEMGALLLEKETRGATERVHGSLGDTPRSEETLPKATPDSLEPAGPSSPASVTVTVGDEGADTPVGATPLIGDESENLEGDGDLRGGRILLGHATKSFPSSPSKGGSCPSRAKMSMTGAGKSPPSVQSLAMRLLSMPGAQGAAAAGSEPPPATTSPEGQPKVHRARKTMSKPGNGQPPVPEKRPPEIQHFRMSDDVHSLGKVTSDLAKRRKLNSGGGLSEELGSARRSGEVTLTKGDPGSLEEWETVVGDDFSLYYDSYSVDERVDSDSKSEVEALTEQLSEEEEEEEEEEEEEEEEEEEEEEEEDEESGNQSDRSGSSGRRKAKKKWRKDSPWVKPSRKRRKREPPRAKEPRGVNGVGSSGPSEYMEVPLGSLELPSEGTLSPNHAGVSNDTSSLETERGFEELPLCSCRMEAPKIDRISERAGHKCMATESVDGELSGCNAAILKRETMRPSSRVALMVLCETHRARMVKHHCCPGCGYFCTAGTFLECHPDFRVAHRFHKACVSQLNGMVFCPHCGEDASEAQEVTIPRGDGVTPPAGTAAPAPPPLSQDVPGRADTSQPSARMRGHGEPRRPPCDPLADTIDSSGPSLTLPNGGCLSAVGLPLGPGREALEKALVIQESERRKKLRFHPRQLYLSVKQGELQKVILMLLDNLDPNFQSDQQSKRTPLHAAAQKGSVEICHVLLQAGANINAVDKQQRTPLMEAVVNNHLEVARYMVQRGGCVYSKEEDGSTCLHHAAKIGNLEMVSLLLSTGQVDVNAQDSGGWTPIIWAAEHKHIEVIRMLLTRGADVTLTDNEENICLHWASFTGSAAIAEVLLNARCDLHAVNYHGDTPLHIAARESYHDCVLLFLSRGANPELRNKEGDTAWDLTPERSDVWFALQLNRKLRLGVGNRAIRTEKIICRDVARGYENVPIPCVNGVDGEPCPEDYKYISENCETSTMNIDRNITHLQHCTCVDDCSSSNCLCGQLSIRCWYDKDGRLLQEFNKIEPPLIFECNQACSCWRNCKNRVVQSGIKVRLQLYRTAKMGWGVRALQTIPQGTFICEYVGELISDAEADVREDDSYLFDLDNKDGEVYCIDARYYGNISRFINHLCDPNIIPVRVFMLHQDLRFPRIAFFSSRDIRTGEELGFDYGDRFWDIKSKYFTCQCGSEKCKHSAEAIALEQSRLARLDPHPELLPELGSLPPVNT

[2] = target: T2, N-lysine methyltransferase KMT5A (Homo sapiens) (UniProt Q9NQR1); assay: Inhibition of Set8 (unknown origin) by AlphaELISA
T2 sequence (whole entry): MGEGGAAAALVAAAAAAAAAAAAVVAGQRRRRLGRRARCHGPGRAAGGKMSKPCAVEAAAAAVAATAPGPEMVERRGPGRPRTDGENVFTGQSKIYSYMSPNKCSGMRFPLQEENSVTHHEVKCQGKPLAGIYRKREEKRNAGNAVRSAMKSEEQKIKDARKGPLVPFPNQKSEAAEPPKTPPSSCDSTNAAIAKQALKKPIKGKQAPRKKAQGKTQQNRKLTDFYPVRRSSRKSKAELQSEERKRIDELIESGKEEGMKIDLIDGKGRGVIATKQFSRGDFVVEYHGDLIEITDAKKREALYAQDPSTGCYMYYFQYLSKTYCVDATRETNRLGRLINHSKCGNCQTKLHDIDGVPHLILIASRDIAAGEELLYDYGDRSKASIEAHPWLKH

[3] = target: T3, Histone-lysine N-methyltransferase SETD7 (Homo sapiens) (UniProt Q8WTS6); assay: Inhibition of Set7/9 in human MCF7 cells assessed as suppression of beta-estradiol-induced ERE promoter activation at 14 to 43 uM preincubated for 18 hrs followed by beta-estradiol addition measured after 24 hrs by luciferase reporter gene assay; assay type: cell-based
T3 sequence (whole entry): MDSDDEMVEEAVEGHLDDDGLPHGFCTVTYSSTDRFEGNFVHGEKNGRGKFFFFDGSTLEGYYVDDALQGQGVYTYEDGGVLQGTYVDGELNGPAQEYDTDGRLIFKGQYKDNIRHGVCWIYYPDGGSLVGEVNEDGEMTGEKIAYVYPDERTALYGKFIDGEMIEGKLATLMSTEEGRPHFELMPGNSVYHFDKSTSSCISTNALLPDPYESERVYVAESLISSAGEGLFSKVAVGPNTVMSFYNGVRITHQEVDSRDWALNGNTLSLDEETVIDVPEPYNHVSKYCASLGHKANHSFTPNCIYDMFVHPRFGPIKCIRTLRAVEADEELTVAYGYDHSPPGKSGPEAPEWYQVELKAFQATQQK
Procedure, shortened: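 MCF7 cells held in estrogen-free medium (phenol red-free RPMI, 10% charcoal-stripped FBS) for 3 days. Cells were then transfected with a 3×ERE firefly luciferase reporter plus a TK-Renilla control. Drug added 6 h later; after 18 h, ±10 nM β-estradiol for 24 h. Firefly signal normalised to Renilla, expressed as fold over unstimulated cells. Four independent assays.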

[4] = target: T3, Histone-lysine N-methyltransferase SETD7 (Homo sapiens); assay: Inhibition of Set7/9 in human MCF7 cells assessed as reduction of ERalpha expression after 48 hrs by immunoblotting analysis; assay type: cell-based
Procedure, shortened: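 MCF7 cells (1 × 10^5 per well) treated either with a concentration series for 48 h or with 43 μM over a time course. RIPA-sonicated lysates were immunoblotted for ERα with enhanced chemiluminescence readout.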

[5] = system: MCF7; assay: Effect on ERalpha mRNA expression in human MCF7 cells at 4.3 to 43 uM after 48 hrs by RT-PCR analysis; assay type: functional, cell-based
Procedure, shortened: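 MCF7 cells were treated with or without compound for 48 h. Total RNA was isolated with TRIzol. ERα and GAPDH mRNA levels were measured by semiquantitative RT-PCR.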

[6] = target: T1, Histone-lysine N-methyltransferase EHMT2 (Homo sapiens); assay: Inhibition of G9a (unknown origin) by ELISA
[7] = target: T1, Histone-lysine N-methyltransferase EHMT2 (Homo sapiens); assay: Inhibition of G9a (unknown origin) by fluorogenic assay
[8] = target: T3, Histone-lysine N-methyltransferase SETD7 (Homo sapiens); assay: Inhibition of recombinant his-tagged Set7/9 (unknown origin) expressed in Escherichia coli BL21 (DE3) using GST-fused histone H3 (1 to 57 residues) as substrate preincubated for 1 hr followed by substrate addition measured after 1 hr by Western blot analysis
Procedure, shortened: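 His-Set7/9 (0.2 μg/μL) preincubated with or without inhibitor in HMT buffer for 1 h. Then 1 mM SAM and 0.01 μg/μL GST-histone H3 (1−57) were added and incubated 1 h at 37 °C. Reactions were stopped in SDS loading buffer and immunoblotted with an anti-H3K4me1 antibody.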

[9] = target: T3, Histone-lysine N-methyltransferase SETD7 (Homo sapiens); assay: Inhibition of Set7/9 in human MCF7 cells assessed as suppression of beta-estradiol-induced cell viability incubated for 4 days by haemocytometer; assay type: cell-based
Procedure, shortened: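 MCF7 cells (1.5 × 10^4 per well) switched to estrogen-free medium after 24 h. Drug added with or without 10 nM β-estradiol, 4 days' incubation. Cells counted by hemocytometer. Four independent assays.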

[10] = target: Histone-lysine N-methyltransferase, H3 lysine-79 specific (Homo sapiens) (UniProt Q8TEK3); assay: Inhibition of Dot1L (unknown origin) by AlphaELISA
Chain of Histone-lysine N-methyltransferase, H3 lysine-79 specific (Homo sapiens) (Q8TEK3 whole entry, looked up): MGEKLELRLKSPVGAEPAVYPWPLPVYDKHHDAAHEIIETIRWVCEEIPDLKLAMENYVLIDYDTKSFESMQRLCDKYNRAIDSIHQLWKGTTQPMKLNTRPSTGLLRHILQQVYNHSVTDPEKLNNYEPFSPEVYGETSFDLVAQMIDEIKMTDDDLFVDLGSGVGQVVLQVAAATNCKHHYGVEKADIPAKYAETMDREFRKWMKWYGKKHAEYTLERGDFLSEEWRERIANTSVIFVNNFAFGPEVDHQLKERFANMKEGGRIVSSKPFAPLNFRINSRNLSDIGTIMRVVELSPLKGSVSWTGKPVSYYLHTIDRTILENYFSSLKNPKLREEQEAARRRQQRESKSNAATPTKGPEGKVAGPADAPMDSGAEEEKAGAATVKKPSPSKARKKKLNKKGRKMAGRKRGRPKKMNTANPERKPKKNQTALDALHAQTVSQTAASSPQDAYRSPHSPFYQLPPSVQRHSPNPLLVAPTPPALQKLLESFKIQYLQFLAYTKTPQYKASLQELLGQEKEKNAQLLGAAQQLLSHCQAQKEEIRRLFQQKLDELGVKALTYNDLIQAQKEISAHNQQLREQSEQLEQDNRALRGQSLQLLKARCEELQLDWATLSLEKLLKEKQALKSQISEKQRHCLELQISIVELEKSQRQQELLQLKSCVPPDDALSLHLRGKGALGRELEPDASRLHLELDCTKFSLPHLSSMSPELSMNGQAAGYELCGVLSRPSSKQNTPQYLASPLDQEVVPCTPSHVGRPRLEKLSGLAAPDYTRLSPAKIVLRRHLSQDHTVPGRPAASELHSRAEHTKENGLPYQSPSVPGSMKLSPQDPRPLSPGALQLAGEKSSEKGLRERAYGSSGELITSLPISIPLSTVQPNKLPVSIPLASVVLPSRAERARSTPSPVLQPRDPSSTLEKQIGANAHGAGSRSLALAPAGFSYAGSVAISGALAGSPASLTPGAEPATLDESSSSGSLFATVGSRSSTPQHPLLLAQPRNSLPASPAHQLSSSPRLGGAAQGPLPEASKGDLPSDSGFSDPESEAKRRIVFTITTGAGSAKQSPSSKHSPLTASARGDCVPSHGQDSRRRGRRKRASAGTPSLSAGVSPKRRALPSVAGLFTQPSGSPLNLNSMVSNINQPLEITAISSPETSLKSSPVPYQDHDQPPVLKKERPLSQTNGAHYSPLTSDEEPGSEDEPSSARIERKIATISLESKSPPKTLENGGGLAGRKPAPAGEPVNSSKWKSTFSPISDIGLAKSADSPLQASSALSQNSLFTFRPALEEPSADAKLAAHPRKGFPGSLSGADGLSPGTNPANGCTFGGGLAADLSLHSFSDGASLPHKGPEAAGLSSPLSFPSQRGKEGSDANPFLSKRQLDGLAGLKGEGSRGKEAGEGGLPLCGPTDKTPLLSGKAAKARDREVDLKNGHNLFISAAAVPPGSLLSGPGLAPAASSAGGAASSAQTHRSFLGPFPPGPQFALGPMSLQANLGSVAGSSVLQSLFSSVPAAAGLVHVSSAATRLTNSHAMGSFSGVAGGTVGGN

inhibition [1]: Active
inhibition [2]: Active
inhibition [3]: Active
inhibition [4]: Dose-dependent effect
inhibition [6]: Active
inhibition [7]: Active
inhibition [8]: Active
inhibition [10]: Active
SMILES: CN1CCC(=C2c3ccccc3C=Cc3ccccc32)CC1 [CYPROHEPTADINE]
Activity [5]: inactive
inhibition [9]: Dose-dependent effect
